Assay results pooled from the literature.
Lines come from different studies, so protocols differ.
CDK4 with cyclin D3: Cyclin-dependent kinase 4, with cyclin D3 (CDK4, Homo sapiens, UniProt P11802)
CDK4 with cyclin D1: Cyclin-dependent kinase 4, with cyclin D1 (CDK4, Homo sapiens, UniProt P11802)
CDK4: Cyclin-dependent kinase 4 (CDK4, Homo sapiens, UniProt P11802)

Nc1ncc(-c2nc(N3CCOCC3)nc(N3CCOCC3)n2)c(C(F)F)n1
remaining binding (CDK4 with cyclin D3; binding; competition with immobilised ligand; 10 µM): 87%

CC(C)(C)c1cc(C=C(C#N)C#N)cc(Br)c1O
remaining activity (CDK4 with cyclin D1; enzyme activity; inhibitor; 0.5 µM): 115%

Cc1nn(C)cc1-c1nc2c(N3CCN(Cc4ccc(Cl)cc4)CC3)c(Cl)cnc2[nH]1
remaining binding (CDK4 with cyclin D3; binding; competition with immobilised ligand; 1 µM): 74%

CCOC(=O)[C@H]1Cc2c(cc([N+](=O)[O-])cc2[N+](=O)[O-])[C@H](O)[C@]12C(=O)Nc1cccc(Br)c12
inhibition (CDK4; cell-free assay; inhibitor; TR-FRET; 1 µM): 29.4%

Cn1cncc1[C@](O)(COc1ccc(C#N)cc1-c1ccc(OC(F)(F)F)cc1)c1ccc(C#N)cc1
remaining binding (CDK4 with cyclin D1; cell-free assay; competition with immobilised ligand; 1 µM): 100%

O=c1[nH]c2ccccc2n1C1CCN(Cc2ccc(-c3[nH]c4cc5ncnc5cc4nc3-c3ccccc3)cc2)CC1
remaining signal (CDK4 with cyclin D3; cell-free assay; 0.5 µM): 99.7%

N#CC1(c2ccccn2)CCN(Cc2cc(C(=O)O)c(=O)n3ccccc23)CC1
remaining binding (CDK4 with cyclin D3; cell-free assay; competition with immobilised ligand; 1 µM): 82%

CCOC(=O)[C@H]1Cc2c(cc([N+](=O)[O-])cc2[N+](=O)[O-])[C@H](O)[C@]12C(=O)Nc1ccc([N+](=O)[O-])cc12
inhibition (CDK4; cell-free assay; inhibitor; TR-FRET; 1 µM): 37.9%
